pIC50: −log10 of the molar value.
Experiments:
[1] = molecular target: T1, Serine/threonine-protein kinase PAK 1 (Homo sapiens, UniProt Q13153); experiment: Inhibition of full length recombinant human N-terminal GST/His6-tagged PAK1 expressed in sf9 insect cells using tetra LRRWSLG as substrate preincubated for 20 min followed by [gamma33P]ATP addition and measured after 120 mins by Hotspot assay
MDA-MB-231 = experiment: Antiproliferative activity against human MDA-MB-231 cells assessed as growth inhibition at 1 uM after 72 hrs by Cell Titer-Glo assay relative to control; type: functional; conditions: read-out: GI
Summary of the method: (§1)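 Cells kept at 37 °C in 5% CO2 and plated at 4000 per well. Treated with compound for 72 h. Viability read by CellTiter-Glo luminescence. Each compound run in duplicate, data as means ± SD.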

HCT-116 = experiment: Antiproliferative activity against human HCT-116 cells assessed as growth inhibition at 1 uM after 72 hrs by Cell Titer-Glo assay relative to control; type: functional; conditions: read-out: GI; summary of the method: as §1
[2] = molecular target: Voltage-gated inwardly rectifying potassium channel KCNH2 (Homo sapiens, UniProt Q12809); experiment: Inhibition of human ERG
Chain of Voltage-gated inwardly rectifying potassium channel KCNH2 (Q12809 whole entry): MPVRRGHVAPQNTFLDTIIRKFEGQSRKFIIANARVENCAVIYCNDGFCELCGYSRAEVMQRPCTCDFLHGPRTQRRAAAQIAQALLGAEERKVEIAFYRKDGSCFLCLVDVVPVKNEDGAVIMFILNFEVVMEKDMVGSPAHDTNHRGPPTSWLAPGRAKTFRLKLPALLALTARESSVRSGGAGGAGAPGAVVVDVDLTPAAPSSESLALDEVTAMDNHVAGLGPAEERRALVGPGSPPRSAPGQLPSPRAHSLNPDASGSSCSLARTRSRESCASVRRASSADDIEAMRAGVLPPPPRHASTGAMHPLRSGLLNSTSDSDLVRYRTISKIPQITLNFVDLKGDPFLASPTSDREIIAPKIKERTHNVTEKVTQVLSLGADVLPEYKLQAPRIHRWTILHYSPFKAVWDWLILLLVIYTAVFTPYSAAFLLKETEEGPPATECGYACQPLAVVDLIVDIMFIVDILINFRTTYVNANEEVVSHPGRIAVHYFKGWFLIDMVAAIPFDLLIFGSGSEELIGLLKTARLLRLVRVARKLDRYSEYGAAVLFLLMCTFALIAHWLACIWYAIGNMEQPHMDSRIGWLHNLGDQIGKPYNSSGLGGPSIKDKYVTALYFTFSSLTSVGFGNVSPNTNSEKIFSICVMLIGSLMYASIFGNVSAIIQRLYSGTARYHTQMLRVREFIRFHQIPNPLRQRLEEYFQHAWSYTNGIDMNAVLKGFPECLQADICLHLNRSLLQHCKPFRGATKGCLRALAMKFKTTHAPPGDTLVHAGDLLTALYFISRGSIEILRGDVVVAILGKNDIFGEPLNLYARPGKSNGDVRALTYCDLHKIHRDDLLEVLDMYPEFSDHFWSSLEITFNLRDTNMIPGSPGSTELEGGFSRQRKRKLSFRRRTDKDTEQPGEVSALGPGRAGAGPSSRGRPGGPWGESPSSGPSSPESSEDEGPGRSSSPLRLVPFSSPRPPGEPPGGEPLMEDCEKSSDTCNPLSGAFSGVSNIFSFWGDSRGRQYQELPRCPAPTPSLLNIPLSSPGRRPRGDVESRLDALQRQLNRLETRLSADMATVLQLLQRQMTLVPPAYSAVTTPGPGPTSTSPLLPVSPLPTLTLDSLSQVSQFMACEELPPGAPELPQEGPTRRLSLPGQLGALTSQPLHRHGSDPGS

[3] = molecular target: T1, Serine/threonine-protein kinase PAK 1; experiment: Inhibition of PAK1 (unknown origin)
Homo sapiens = organism: Homo sapiens; experiment: Selectivity index ratio of IC50 for inhibition of human PAK4 to IC50 for human PAK1
Summary of the method: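 Compound tested from 10 µM in 3-fold serial dilutions in the HotSpot radiometric assay, with 20 min preincubation, 10 µM ATP/33P-ATP and 120 min at 25 °C. Filter-binding gives IC50. Selectivity is expressed as the PAK4 IC50 divided by the PAK1 IC50.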

[4] = molecular target: Serine/threonine-protein kinase PAK 4 (Homo sapiens, UniProt O96013); experiment: Inhibition of full length recombinant human N-terminal GST/His6-tagged PAK4 expressed in baculovirus infected sf9 insect cells using tetra LRRWSLG as substrate preincubated for 20 min followed by [gamma33P]ATP addition and measured after 120 mins by Hotspot assay
Chain of Serine/threonine-protein kinase PAK 4 (O96013 whole entry): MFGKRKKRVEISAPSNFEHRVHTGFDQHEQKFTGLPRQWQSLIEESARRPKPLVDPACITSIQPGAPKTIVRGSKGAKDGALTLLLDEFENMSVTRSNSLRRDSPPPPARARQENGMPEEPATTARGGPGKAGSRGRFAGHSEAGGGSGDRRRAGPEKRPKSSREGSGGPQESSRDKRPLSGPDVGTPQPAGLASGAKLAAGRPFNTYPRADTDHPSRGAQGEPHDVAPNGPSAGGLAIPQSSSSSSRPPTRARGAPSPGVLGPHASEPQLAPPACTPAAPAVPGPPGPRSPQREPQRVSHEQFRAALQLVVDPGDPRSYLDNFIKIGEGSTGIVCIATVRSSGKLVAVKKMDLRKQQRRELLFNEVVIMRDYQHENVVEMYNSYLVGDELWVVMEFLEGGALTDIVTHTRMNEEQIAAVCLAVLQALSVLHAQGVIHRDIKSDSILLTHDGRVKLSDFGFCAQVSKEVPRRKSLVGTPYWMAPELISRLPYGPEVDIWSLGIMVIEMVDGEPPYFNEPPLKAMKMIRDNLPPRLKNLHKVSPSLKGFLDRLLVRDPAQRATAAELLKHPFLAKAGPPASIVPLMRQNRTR

T1 sequence (Q13153 whole entry): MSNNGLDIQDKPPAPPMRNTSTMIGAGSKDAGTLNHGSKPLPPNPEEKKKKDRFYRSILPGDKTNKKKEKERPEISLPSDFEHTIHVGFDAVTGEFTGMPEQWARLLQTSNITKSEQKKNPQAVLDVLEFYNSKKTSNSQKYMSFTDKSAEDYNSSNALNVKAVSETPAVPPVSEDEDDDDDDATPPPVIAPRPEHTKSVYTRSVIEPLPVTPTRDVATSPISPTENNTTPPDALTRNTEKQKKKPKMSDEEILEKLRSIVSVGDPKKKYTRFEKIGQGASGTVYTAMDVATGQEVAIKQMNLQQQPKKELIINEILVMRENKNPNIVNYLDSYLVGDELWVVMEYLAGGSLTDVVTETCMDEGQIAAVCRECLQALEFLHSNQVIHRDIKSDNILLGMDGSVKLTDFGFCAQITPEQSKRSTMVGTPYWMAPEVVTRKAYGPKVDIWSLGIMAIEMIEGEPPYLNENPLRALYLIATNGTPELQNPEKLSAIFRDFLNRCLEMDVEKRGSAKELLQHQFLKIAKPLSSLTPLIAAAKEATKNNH

| SMILES | pIC50 [1] | pIC50 [3] | Ratio IC50 (Homo sapiens) | pIC50 [4] | inhibition of growth at 1 µM (MDA-MB-231) [%] | inhibition of growth at 1 µM (HCT-116) [%] | pIC50 [2] |
| --- | --- | --- | --- | --- | --- | --- | --- |
| Cc1cccn(-c2ccc(-c3ccc4c(C(=O)N5CCOCC5)n[nH]c4c3)c(Cl)c2)c1=O | < 5.00 | – | – | – | – | – | – |
| Cc1cccn(-c2ccc(-c3ccc4c(C(=O)NC5CCN(C)CC5)n[nH]c4c3)c(Cl)c2)c1=O | 6.84 | – | – | – | – | – | – |
| Cc1cccn(-c2ccc(-c3ccc4c(C(=O)NCC5CCOCC5)n[nH]c4c3)c(Cl)c2)c1=O | 7.38 | – | – | – | 9.45 | 16.2 | – |
| CN[C@@H]1C[C@H]2O[C@@](C)([C@@H]1OC)n1c3ccccc3c3c4c(c5c6ccccc6n2c5c31)C(=O)NC4 | – | – | – | – | – | – | 4.04 |
| O=C(NCC1CC1)c1n[nH]c2cc(-c3ccc(-n4ccccc4=O)cc3Cl)ccc12 | 6.23 | – | – | – | – | – | – |
| Cc1cccn(-c2ccc(-c3ccc4c(C(=O)NCC5CCN(C)CC5)n[nH]c4c3)c(Cl)c2)c1=O | 7.66 | – | – | – | 18.4 | 20.1 | – |
| Cc1cccn(-c2ccc(-c3ccc4c(C(=O)NC5CCOCC5)n[nH]c4c3)c(Cl)c2)c1=O | 6.13 | – | – | – | 19.2 | 7.91 | – |
| Cc1nc(Nc2n[nH]c3c2CN(C(=O)N[C@H](CN(C)C)c2ccccc2)C3(C)C)c2sccc2n1 [PF-03758309] | – | – | – | – | 62.6 | 83.2 | 4.39 |
| Cc1cccn(-c2ccc(-c3ccc4c(C(=O)N5CCCC5)n[nH]c4c3)c(Cl)c2)c1=O | < 5.00 | – | – | – | – | – | – |
| Cc1cccn(-c2ccc(-c3ccc4c(C(=O)NCCc5ccncc5)n[nH]c4c3)c(Cl)c2)c1=O | 7.68 | – | – | – | 8.42 | 15.3 | – |
| Cc1cccn(-c2ccc(-c3ccc4c(C(=O)NCc5ccccc5)n[nH]c4c3)c(Cl)c2)c1=O | 7.04 | – | – | – | 9.66 | 13.2 | – |

Further lines, with some results ahead:

| pIC50 [1] | pIC50 [3] | Ratio IC50 (Homo sapiens) | pIC50 [4] | SMILES | inhibition of growth at 1 µM (MDA-MB-231) [%] | inhibition of growth at 1 µM (HCT-116) [%] | pIC50 [2] |
| --- | --- | --- | --- | --- | --- | --- | --- |
| 6.11 | – | – | – | Cc1cncc(-c2ccc(-c3ccc4c(C(=O)NCC5CC5)n[nH]c4c3)c(Cl)c2)n1 | – | – | – |
| 7.28 | – | – | – | CNC(=O)c1n[nH]c2cc(-c3ccc(-c4cccc(C)n4)cc3Cl)ccc12 | 8.12 | 7.16 | – |
| 6.64 | – | – | – | Cc1cccc(-c2ccc(-c3ccc4c(C(=O)NCC5CC5)n[nH]c4c3)c(Cl)c2)n1 | – | – | – |
| 7.80 | – | – | – | Cc1cccn(-c2ccc(-c3ccc4c(C(=O)Nc5ccncc5)n[nH]c4c3)c(Cl)c2)c1=O | 6.59 | 4.41 | – |
| 7.18 | – | – | – | Cc1cccn(-c2ccc(-c3ccc4c(C(=O)NCCO)n[nH]c4c3)c(Cl)c2)c1=O | 17.4 | 19.2 | – |
| 5.30 | 5.30 | – | – | CNC(=O)c1n[nH]c2cc(-c3ccccc3Cl)ccc12 | – | – | – |
| 6.80 | – | – | – | CNC(=O)c1n[nH]c2cc(-c3ccc(-c4cncc(C)n4)cc3Cl)ccc12 | 15.3 | 11.5 | – |
| 7.35 | – | > 200 | < 5.00 | CCNC(=O)c1n[nH]c2cc(-c3ccc(-n4cccc(C)c4=O)cc3Cl)ccc12 | 10.2 | 9.37 | 4.04 |
| 7.80 | – | – | < 5.00 | CNC(=O)c1n[nH]c2cc(-c3ccc(-n4cccc(C)c4=O)cc3Cl)ccc12 | 13.2 | 17.2 | – |
| 7.15 | – | – | – | COCCNC(=O)c1n[nH]c2cc(-c3ccc(-n4cccc(C)c4=O)cc3Cl)ccc12 | 3.07 | 10.3 | – |
| 7.47 | – | – | < 5.00 | Cc1cccn(-c2ccc(-c3ccc4c(C(=O)NCC5CC5)n[nH]c4c3)c(Cl)c2)c1=O | 6.87 | 10.8 | – |
| 6.48 | – | – | – | CNC(=O)c1n[nH]c2cc(-c3ccc(-n4ccccc4=O)cc3Cl)ccc12 | – | – | – |

— ChEMBL document CHEMBL4706541, “Design and synthesis of 1H-indazole-3-carboxamide derivatives as potent and selective PAK1 inhibitors with anti-tumour migration and invasion activities” (Eur J Med Chem, 2020)
